For one assay, the system named is Eclipta prostrata. Description: Herbicidal activity against Eclipta prostrata assessed as growth inhibition rate at 100 mg/L 7 days post compound treatment. Type of assay: functional. Conditions: 168 h, read-out: GI. An outline of the steps:
(§1)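 Compound dissolved in DMF and diluted to the test concentration with water containing emulsifier 0201 (anionic/nonionic surfactant, 0.1 g L-1). Seeds were sown once the agar cooled and kept at 24 ± 1 °C under 3000 lx light for 7 days. Read-out was root growth inhibition (%) versus control, in three replicates of 150 seeds per species per concentration.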

The test system of assay [1] is Brassica rapa subsp. oleifera. Nature of the assay: Herbicidal activity against Brassica rapa subsp. oleifera assessed as growth inhibition rate at 100 mg/L 7 days post compound treatment. Type of assay: functional. Conditions: 168 h, read-out: GI. An outline of the steps:
as §1

The next assay relates to Cucumis sativus. Nature of the assay: Herbicidal activity against Cucumis sativus (cucumber) assessed as growth inhibition rate at 100 mg/L 7 days post compound treatment. The format is functional. Conditions: 168 h, read-out: GI. An outline of the steps:
as §1

The subject of assay [2] is Echinochloa crus-galli. Nature of the assay: Herbicidal activity against Echinochloa crus-galli (barnyard grass) assessed as growth inhibition rate at 100 mg/L 7 days post compound treatment. Type of assay: functional. The following applies: 168 h, read-out: GI. An outline of the steps: as §1
The next assay deals with Sorghum bicolor. Nature of the assay: Herbicidal activity against Sorghum bicolor assessed as growth inhibition rate at 100 mg/L 7 days post compound treatment. The format is functional. The following applies: 168 h, read-out: GI. An outline of the steps:
as §1

Assay [3] relates to Echinochloa crus-galli. Description: Herbicidal activity against Echinochloa crus-galli (barnyard grass) assessed as induction of yellow symptoms of leaves 7 days post compound treatment. Type of assay: functional, organism-based.
Assay [4] relates to Echinochloa crus-galli. Nature of the assay: Herbicidal activity against Echinochloa crus-galli (barnyard grass) assessed as induction weed albinism 7 days post compound treatment. The format is functional, organism-based.
In the next assay the test system is Digitaria sanguinalis. Nature of the assay: Herbicidal activity against Digitaria sanguinalis (hairy crabgrass) assessed as growth inhibition rate at 100 mg/L 7 days post compound treatment. The format is functional. The following applies: 168 h, read-out: GI. An outline of the steps: as §1

Activity calls are given as the source filed them. No cut-off for these calls is given here.

This is an account of results in ChEMBL document CHEMBL3046806, “Synthesis and herbicidal activity of novel 3-aminocarbonyl-2-oxazolidinethione derivatives containing a substituted pyridine ring” (2006).

Take `C[C@@H]1[C@H](c2ccccn2)OC(=S)N1C(=O)NC1CCCCC1` (relative stereo): the inhibition of growth at 100 µg/mL is 80% with Eclipta prostrata; 0% in assay [1]; 0% in the assay with Cucumis sativus; 70% in the assay with Echinochloa crus-galli [2]; 0% in the assay on Sorghum bicolor; 70% with Digitaria sanguinalis. Moreover, the outcome in the assay with Echinochloa crus-galli [3] and in the assay on Echinochloa crus-galli [4] was Active.

Take `C[C@@H]1[C@H](c2ccncc2)OC(=S)N1C(=O)NC1CCCCC1` (relative stereo): the inhibition of growth at 100 µg/mL with Eclipta prostrata turned out to be 85%; in assay [1], 80%; in the assay on Cucumis sativus, 20%; in the assay on Echinochloa crus-galli [2], 90%; in the assay on Sorghum bicolor it was 30%; in the assay with Digitaria sanguinalis it was 80%. The outcome with Echinochloa crus-galli [3] and in the assay with Echinochloa crus-galli [4] was Active.

Consider `C[C@@H]1[C@H](c2ccncc2)OC(=S)N1C(=O)Nc1ccccc1[N+](=O)[O-]` (relative stereo), for which the inhibition of growth at 100 µg/mL in the assay with Eclipta prostrata worked out at 80%; in assay [1], 50%; with Cucumis sativus it was 20%; in the assay on Echinochloa crus-galli [2], 60%; in the assay with Sorghum bicolor it was 70%; with Digitaria sanguinalis it was 70%. Besides, the outcome in the assay on Echinochloa crus-galli [3] and with Echinochloa crus-galli [4] was Active.

`C[C@@H]1[C@H](c2ccc(OCC(F)(F)F)nc2)OC(=S)N1C(=O)NC1CCCCC1` (relative stereo): the inhibition of growth at 100 µg/mL in the assay with Eclipta prostrata was 80%; in assay [1] it was 40%; in the assay with Cucumis sativus, 40%; in the assay on Echinochloa crus-galli [2], 80%; with Sorghum bicolor it was 60%; in the assay with Digitaria sanguinalis, 70%. Besides, the outcome in the assay on Echinochloa crus-galli [3] and in the assay with Echinochloa crus-galli [4] was Active.

As to `CCOc1ccccc1NC(=O)N1C(=S)O[C@@H](c2ccc(Cl)nc2)[C@H]1C` (relative stereo), the inhibition of growth at 100 µg/mL in the assay on Eclipta prostrata was determined as 90%; in assay [1] it was 90%; in the assay on Cucumis sativus, 90%; with Echinochloa crus-galli [2], 90%; in the assay on Sorghum bicolor, 70%; in the assay on Digitaria sanguinalis it was 80%. The result in the assay on Echinochloa crus-galli [3] and with Echinochloa crus-galli [4] was Active.

Take `CCOc1ccc([C@@H]2OC(=S)N(C(=O)Nc3ccccc3OCC)[C@@H]2C)cn1` (relative stereo): the inhibition of growth at 100 µg/mL in the assay with Eclipta prostrata was determined as 20%; in assay [1], 0%; with Cucumis sativus, 0%; in the assay with Echinochloa crus-galli [2], 50%; with Sorghum bicolor, 0%; with Digitaria sanguinalis it was 80%. Further, the result in the assay with Echinochloa crus-galli [3] and with Echinochloa crus-galli [4] was Active.
